# The list is not random: actives were taken first. Their share in the collection is about 2.5%.
# ABHD5-PLIN5 inh: ABHD5-PLIN5 protein interaction inhibition; Q00G26+Q8WTS1; Split G. princeps luciferase complementation, luminescence, 4 h; inhibition, % at 4 µM; 360,000 compounds, 0.78% hits;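 active means inhibition above the mean inhibition across every tested compound plus 3 SD, cut at about 22% in these data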;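 further: 0% = DMSO only wells and the 100% control is not disclosed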
# MBD2 inh: MBD2-methylated oligo binding inhibition; Q9UBB5; TR-FRET, MBD2 binding to methylated oligonucleotide; inhibition, % at 4.4 µM; 370,000 compounds, 0.31% hits; in the data active means inhibition above about 13%
# Target sequence (Q9UBB5 whole entry, looked up): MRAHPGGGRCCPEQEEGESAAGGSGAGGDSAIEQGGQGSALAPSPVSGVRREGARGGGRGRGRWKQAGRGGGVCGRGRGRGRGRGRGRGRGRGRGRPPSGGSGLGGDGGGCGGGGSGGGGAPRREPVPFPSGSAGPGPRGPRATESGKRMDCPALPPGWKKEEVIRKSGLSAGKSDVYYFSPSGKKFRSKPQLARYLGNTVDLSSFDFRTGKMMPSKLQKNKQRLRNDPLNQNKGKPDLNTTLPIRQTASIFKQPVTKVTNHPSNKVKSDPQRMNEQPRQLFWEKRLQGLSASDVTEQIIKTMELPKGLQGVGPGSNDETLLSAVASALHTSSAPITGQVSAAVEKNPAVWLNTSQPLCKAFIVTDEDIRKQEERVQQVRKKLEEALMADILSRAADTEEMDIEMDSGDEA
# Arr AP2 block: human beta-arrestin and AP2 interaction inhibition. inhibition, % at 10 µM. 340,000 compounds, 0.31% hits. FITC-arrestin peptide / GST-AP2 beads, flow cytometry; AP2 beta2 appendage carries R879A mutation. AID 504490;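 active means inhibition above a set limit, near 3 SD of compounds lacking own fluorescence, cut at about 54% in these data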;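 further: plate controls were DMSO wells for no effect and 5 µM unlabelled arrestin peptide for full effect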
#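 System: GST-AP2 R879A bound to glutathione beads, E. coli-expressed. Also added: 50 nM FITC-arrestin peptide. Schedule: compound with beads 12 min RT, then probe 1 h RT. Signal: bead flow cytometry, FITC channel. Read-out basis: percent response.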
# UHRF1 MBD2 ctr: UHRF1 methyl-DNA binding inhibition; Q96T88; UHRF1 binding to methylated oligo, TR-FRET; inhibition, % at 4.4 µM; 370,000 compounds, 0.75% hits; AID 687016; in the data active means inhibition above about 21%;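 further: UHRF1 SRA domain binding a hemimethylated CpG hairpin DNA probe; 0% = median of test compound wells and 100% = reference inhibitor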
# B2AR ag: human beta-2 adrenergic receptor agonism by FAP; P07550; Am2.2-beta2AR cells, FAP receptor internalization, flow cytometry; response, % (concentration not given with the values); 340,000 compounds, 0.43% hits; AID 504454;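 active means response above a set limit, near 3 SD of response in nonfluorescent compounds, cut at about 42% in these data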
# Rin1 Abl inh: inhibitors of human Rin1-Abl protein interaction | P00519+Q13671 | TR-FRET Rin1/Abl binding, biochemical | inhibition, % at 7.35 µM | 360,000 compounds, 0.4% hits | AID 588664; in the data active means inhibition above about 5%, passing the limit was not always enough
# Rin1 Abl conf: Rin1-Abl interaction inhibition confirmation; shares compounds with Rin1 Abl inh; TR-FRET Rin1-Abl binding, purified proteins; inhibition, % at 7.35 µM; 1,300 compounds, 49% hits; AID 602124
# GFP quench: GFP fluorescence interference artifact; shares compounds with Rin1 Abl inh; inhibitors/quenchers counterscreen; inhibition, % at 6.75 µM; 1,300 compounds, 8.5% hits; AID 602125;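 further: ABL1-eGFP fusion protein alone without its partner RIN1-SBP; 0% = protein with vehicle and 100% = wells lacking protein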
# GFP quench dose: GFP fluorescence interference dose response | shares compounds with Rin1 Abl inh | GFP fluorescence interference/quenching counterscreen | IC50, µM | 230 tested, under 10 active | AID 602182; call rule not given here;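 further: ABL1-eGFP fusion protein alone without its RIN1 binding partner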
# An asterisk follows results filed as active; nt = not tested or not shown. Unless noted, no stated cut-off is given here; in the data, active means inhibition above about 6.5%; inactive means the rest.
SMILES,ABHD5-PLIN5 inh,MBD2 inh,Arr AP2 block,UHRF1 MBD2 ctr,B2AR ag,Rin1 Abl inh,Rin1 Abl conf,GFP quench,others
CCc1nnc(NC(=O)CSc2nnc(CNC(=O)c3cc(OC)c(OC)c(OC)c3)o2)s1,-1,-4,28,-4,0,8.2*,-1,0,
CCCCCc1ccc(NC(=O)O[C@@H]2CC[C@@]34CCCN3C(=O)CCC[C@H]4C2)cc1,nt,-1,nt,1,nt,nt,nt,nt,
Cc1ccc(NC(=O)Cn2nc(C(F)(F)F)c3c2CCC3)cc1,-9,3,-2,4,0,5.0*,1,-3,
CCN=c1scc(-c2cccs2)n1/N=C/c1cc(OC)ccc1O,1,-1,2,1,11,1,nt,nt,
COc1ccc(Nc2nc(-c3cccc([N+](=O)[O-])c3)nc3ccccc23)cc1,3,-1,0,-4,10,5.7*,-1,0,
CCCCOc1ccc(C(C)NC(=O)CCS(=O)(=O)Cc2ccc(C)cc2)cc1 (stereo not drawn),5,6,8,5,-26,4.4*,-7,0,
Cc1ccccc1CN1CCCCC(NC(=O)c2ccccc2F)C1=O (stereo not drawn),nt,0,nt,0,nt,nt,nt,nt,
CN(CCc1ccccc1)C(=O)c1ccc2c(c1)ncn2C1CCCCC1,nt,4,nt,0,nt,nt,nt,nt,
Cc1ccc(-c2nc3c4ccccc4ccn3c2Cc2cccc(F)c2)cc1,nt,5,nt,9,nt,nt,nt,nt,
CCOC(=O)[C@]12CCCCC/C=C\1N(Cc1ccc(OC)cc1)C(=O)[C@H]2CC(=O)N1CCC(c2ccccc2)CC1,nt,-2,nt,3,nt,nt,nt,nt,
O=C1C=C(N2CCOCC2)c2cccc3cccc1c23,-11,-13,nt,-13,nt,16*,-15,1,
O=C(Nc1cc(N2CCOCC2)ncn1)NC1(C(F)(F)F)Oc2ccccc2O1,0,4,-3,3,2,9.8*,4,0,
O=C(O)c1cccc(-n2cccc2/C=N/O)c1,5,4,25,16,-2,2,nt,nt,
CC(C)=CCC/C(C)=C/CN1CC(=O)N2[C@H](C[C@@]3(n4ccc5ccccc54)c4ccccc4N(S(=O)(=O)c4ccccc4)[C@@H]23)C1=O,nt,0,nt,-1,nt,nt,nt,nt,
O=C1CC(c2ccc3c(c2)OCO3)N=C2N(Cc3ccc4c(c3)OCO4)C/C(=C/c3ccccc3)N12 (stereo not drawn),nt,1,nt,1,nt,nt,nt,nt,
Cc1ccc(C2N(c3cccc(Cl)c3)C(=O)N3CCCN23)cc1 (stereo not drawn),-1,1,3,1,-7,29*,30*,-1,GFP quench dose=>68
Cc1ccccc1C(=O)NNC(=O)Cc1ccccc1,6,1,15,3,1,9.3*,-1,1,
COCCN(CCOC)C(=O)CSc1ccc(S(=O)(=O)N2CCN(C)CC2)cn1,8,2,-3,3,-1,12*,26*,1,GFP quench dose=>68
CN(Cc1ccccc1)C(=O)c1ccc(NC(=O)Cc2ccc(NC(=O)C3CCN(C(=O)C4CCCC4)CC3)cc2)cc1,5,-3,-4,-1,-2,14*,19*,-2,GFP quench dose=>68
O=C(O)c1ccc(CSc2nnc(-c3cccnc3)n2-c2ccc(Br)cc2)cc1,-3,-3,6,2,0,21*,33*,0,GFP quench dose=>68
Cn1c(=O)c2c(nc(NCc3ccco3)n2Cc2ccccc2Cl)n(C)c1=O,-3,4,7,-2,-9,7.1*,6.7*,0,
O=C(Nn1cnc2ccccc2c1=O)c1ccc(Br)cc1,3,0,47,1,-1,13*,-1,-1,
CCN1CCN(C(=O)C(NS(=O)(=O)c2ccc3nc(C)sc3c2)C(C)C)CC1 (stereo not drawn),14,-2,-3,0,5,8.1*,1,0,
O=C(NCCc1c[nH]c2ccccc12)OCc1cn(Cc2cccc(F)c2F)nn1,nt,3,nt,2,nt,nt,nt,nt,
C#CCOCCOCCOCCNc1nc(N2CCOCC2)nc(N2CCN(C(=O)CCCCCCCCCCNC(=O)[C@@H](CCC(=O)O)n3cc(CCCCCN)nn3)CC2)n1,7,-5,11,1,-2,4,nt,nt,
SMILES,ABHD5-PLIN5 inh,MBD2 inh,Arr AP2 block,UHRF1 MBD2 ctr,B2AR ag,Rin1 Abl inh,Rin1 Abl conf,GFP quench,others
O=C(NC1CCCCN(Cc2cccc(C(F)(F)F)c2)C1=O)c1ccc(F)c(F)c1 (stereo not drawn),nt,1,nt,2,nt,nt,nt,nt,
N#CCC[C@@H]1CC[C@]2(CCCN(Cc3ccc(Br)cc3)C2)O1,nt,7,nt,2,nt,nt,nt,nt,
COc1ccccc1CNc1nc(NCCN2CCNC2=O)c2sccc2n1,5,-4,nt,-1,nt,12*,6.9*,-1,
N#CCCN(C(=O)CSc1ncccn1)c1ccc2c(c1)OCCO2,-2,0,-7,-1,-9,8.2*,8.8*,-1,
Cc1cccc(CNC(=S)OC2CCC23CCC(c2ccccc2)CC3)c1 (stereo not drawn),nt,-1,nt,-2,nt,nt,nt,nt,
O=C(Nc1nnc(Cc2ccc(Cl)cc2)s1)c1ccco1,6,4,25,-1,-11,7.4*,-1,-1,
Cc1ccc(C)c(OCCCNC2CCCC2)c1C,8,-2,17,0,12,13*,1,-1,
CC(=O)c1c(C(C)=O)c(C)n(-c2cccc([N+](=O)[O-])c2)c1C,6,0,-3,-2,0,1,nt,nt,
COC(=O)[C@H](CC(C)C)N1Cc2nnn(Cc3ccccc3)c2-c2cc(F)ccc2S1(=O)=O,nt,-3,nt,0,nt,nt,nt,nt,
COC(=O)CCSCc1cn2cc(Cl)ccc2n1,-4,1,12,1,-6,39*,44*,1,GFP quench dose=>68
CC(C)C[C@H]1COc2cc(Br)ccc2S(=O)(=O)N1Cc1cn(CCC2OCCCO2)nn1,nt,2,nt,-1,nt,nt,nt,nt,
CN(C(=O)c1ccc(C#N)cc1)c1nnc(-c2ccccn2)s1,-3,0,10,-1,-7,-2,nt,nt,
CCOc1cccc2cc(-c3cn4cc(C)ccc4n3)c(=O)oc12,0,-5,4,-3,-6,-3,nt,nt,
CCOC(=O)NC[C@@]1(C(=O)OC)CC(=O)N(Cc2ccc(Cl)cc2)[C@@H]1c1ccc(OC)cc1,nt,3,nt,0,nt,nt,nt,nt,
CCN(C(=O)c1ccc(NC(C)=O)cc1)c1ccccc1C,-6,4,-1,4,-16,0,nt,nt,

# Source: PubChem (several laboratories)
